In the library only some 3.4% were active in any assay of this set; here they are far more common.
PolyA inhibitor: yeast polyadenylation inhibition; S. cerevisiae SKY197-pL101 polyadenylation reporter, beta-gal luminescence; efflux-impaired pdr1/pdr3 knockout yeast; score 100 = 6 SD above DMSO; activity score, % at 12 µM; actives 0.02% (n = 300,000); AID 1875;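 active means lowest replicate activity score at least 50, where 100 means six control SD above control mean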;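 further: yeast exposed to compound for 9 h at 30 °C; higher score means more reporter readthrough which indicates perturbed polyadenylation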
Arr AP2 block: human beta-arrestin and AP2 interaction inhibition; actives 0.31% (n = 340,000); AID 504490; FITC-arrestin peptide / GST-AP2 beads, flow cytometry; AP2 beta2 appendage carries R879A mutation; inhibition, % at 10 µM;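 active means inhibition above a set limit, near 3 SD of compounds lacking own fluorescence, cut at about 54% in these data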;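 further: plate controls were DMSO wells for no effect and 5 µM unlabelled arrestin peptide for full effect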
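Assay system: GST-AP2 R879A bound to glutathione beads, E. coli-expressed; Medium: PBS with 0.05% Tween 20 and 0.1% BSA; Also added: fluorescein-tagged arrestin peptide at 50 nM final; Timing: 12 min plus 1 h, RT; Measured by: flow cytometry, FL1 (488/535 nm); Evaluation: percent drop in bead-associated FITC signal.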
APOBEC3G inh: inhibitors of human APOBEC3G DNA deaminase; Q9HC16; recombinant A3G, ssDNA deamination FAM/TAMRA fluorescence; inhibition, % at 20 µM; actives 0.28% (n = 330,000); AID 493012;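 active means inhibition of at least 40% at 20 µM, with no more than 30% in the related APOBEC3A deaminase screen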;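 further: plate controls were DMSO wells with A3G for no effect and wells lacking A3G enzyme for full effect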
UCH37 DUB inh: inhibitors of human deubiquitinating enzyme UCH37; inhibition, % (no concentration beside the values); actives 0.33% (n = 330,000); Q9Y5K5; purified proteasome/UCH37, Ub-AMC cleavage fluorescence;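 active means mean inhibition over replicate wells above about 20%, limit read from the data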;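 further: 0% = compound-free wells with enzyme and 100% = wells lacking proteasome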
Target sequence (Q9Y5K5 whole entry, looked up): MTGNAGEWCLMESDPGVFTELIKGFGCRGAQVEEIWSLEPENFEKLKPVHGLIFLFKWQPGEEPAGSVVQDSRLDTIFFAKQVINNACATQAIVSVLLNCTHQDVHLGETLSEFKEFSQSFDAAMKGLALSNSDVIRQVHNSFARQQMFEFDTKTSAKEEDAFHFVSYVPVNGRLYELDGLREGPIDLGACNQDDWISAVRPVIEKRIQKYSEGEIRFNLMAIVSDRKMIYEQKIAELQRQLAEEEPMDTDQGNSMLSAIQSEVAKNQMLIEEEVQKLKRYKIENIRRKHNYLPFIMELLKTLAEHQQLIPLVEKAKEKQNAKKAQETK
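Material: human UCH37 enzyme supplied as purified proteasome complex. Measure: % inhibition of Ub-AMC cleavage fluorescence. Medium: pH 7.4 Tris-HCl (50 mM) with ovalbumin, ATP-MgCl2, DTT. Times: 30 min preincubation with enzyme, 25 min cleavage at room temperature. Detection: AMC fluorescence intensity at 355/460 nm.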
APOBEC3A inh: inhibitors of human APOBEC3A DNA deaminase; P31941; recombinant A3A, FAM/TAMRA ssDNA deamination fluorescence; inhibition, % at 20 µM; actives 0.41% (n = 330,000);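 active means at least 40% inhibition at 20 µM here, with at most 30% in a related deaminase screen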;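 further: plate controls were A3A with DMSO for no effect and wells lacking A3A enzyme for full effect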
Target sequence (P31941 whole entry, looked up): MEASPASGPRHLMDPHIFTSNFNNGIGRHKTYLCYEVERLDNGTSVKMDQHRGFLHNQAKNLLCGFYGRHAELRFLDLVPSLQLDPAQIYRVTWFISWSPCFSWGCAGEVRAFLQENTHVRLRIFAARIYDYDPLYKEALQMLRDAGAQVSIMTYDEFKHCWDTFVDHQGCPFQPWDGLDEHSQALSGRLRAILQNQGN
AHR act: activators of human aryl hydrocarbon receptor; AHR-responsive luciferase reporter cells, luminescence; P35869; AID 2796; activation, % at 5 µM; actives 2.5% (n = 320,000); in the data active means activation above about 47%;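 further: 0% = vehicle wells and 100% = reference agonist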
APOBEC3G confirm: APOBEC3G (human) deaminase inhibition, confirmed; AID 493152; recombinant A3G ssDNA deaminase, UDG/FAM-TAMRA fluorescence; actives 72% (n = 890); inhibition, % at 20 µM; shares compounds with APOBEC3G inh;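 active means inhibition reaching a set limit in any replicate at 20 µM, the limit being 80% of the first screen's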
UDG A3G counter: inhibits E. coli UDG, flagging false APOBEC3G inhibitors; shares compounds with APOBEC3G inh; UDG counterscreen, FAM/TAMRA oligo fluorescence; inhibition, % at 20 µM; 710 tested, under 10 active; AID 504715;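 active means compounds giving 40% or more inhibition at 20 µM in any one of the three replicates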;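 further: plate controls were DMSO wells with UDG and oligo for no effect and DMSO wells lacking both for full effect; inhibitors lower the FAM signal released by uracil excision and alkaline cleavage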
Numbers without * were called inactive.

O=C(Nc1nc2ccccc2s1)c1ccc(F)cc1 was read as PolyA inhibitor -16, Arr AP2 block 9, APOBEC3G inh -6, UCH37 DUB inh 3, APOBEC3A inh 2 and AHR act 19.
O=[N+]([O-])c1ccc(N2CCN(c3ccc(O)cc3)CC2)cn1 was read as PolyA inhibitor -13, Arr AP2 block 27, APOBEC3G inh 47*, UCH37 DUB inh 11, APOBEC3A inh 2, AHR act -4 and APOBEC3G confirm 13.
`CCc1nnc(NC(=O)c2cccc(S(=O)(=O)N3CCc4ccccc43)c2)s1` gave PolyA inhibitor -23, Arr AP2 block -4, APOBEC3G inh 1, UCH37 DUB inh -4, APOBEC3A inh 3 and AHR act 2.
Screening CC(NC(=O)c1sc2cc([N+](=O)[O-])ccc2c1Cl)C(C)(C)C (stereo unspecified) returned PolyA inhibitor -14, Arr AP2 block -11, APOBEC3G inh 55*, UCH37 DUB inh 4, APOBEC3A inh 1, AHR act -1, APOBEC3G confirm 69* and UDG A3G counter -3.
`COC(=O)/C(=C\c1ccc(O)cc1)c1nc2ccccc2[nH]1` gave PolyA inhibitor 2, Arr AP2 block -28, APOBEC3G inh 2, UCH37 DUB inh 1, APOBEC3A inh -4 and AHR act 5.
For CC(=NNC(N)=S)c1ccccc1[N+](=O)[O-] the results were UCH37 DUB inh 5.
Screening Nc1ccccc1N=c1ssnc1Cl returned Arr AP2 block -36 and UCH37 DUB inh -17.
For Oc1ccc(C=NNc2nc(N3CCCCCC3)nc(N3CCCCCC3)n2)c(O)c1 the results were UCH37 DUB inh 2.
For C[C@H](NC(N)=O)C(=O)Nc1ccc(N2CCOCC2)c(S(=O)(=O)Nc2ccc(Cl)cc2)c1 the results were Arr AP2 block -4, APOBEC3G inh 46*, UCH37 DUB inh 5, APOBEC3A inh -2, AHR act 2, APOBEC3G confirm 30* and UDG A3G counter 3.
Screening O=S(=O)(NN=C1CC(c2ccccc2)Oc2ccccc21)c1ccc(Br)cc1 (stereo unspecified) returned UCH37 DUB inh 2.
For CC(Oc1ccc2c3c(c(=O)oc2c1)CCCC3)C(=O)NCCN1CCOCC1 (stereo unspecified) the results were PolyA inhibitor 3, Arr AP2 block 14, APOBEC3G inh 73*, UCH37 DUB inh -37, APOBEC3A inh -4, AHR act 0, APOBEC3G confirm -2 and UDG A3G counter 1.
`Cc1ccc(C)n1-c1nccc(-c2cccs2)n1` gave PolyA inhibitor 1, Arr AP2 block 29, APOBEC3G inh -2, UCH37 DUB inh -120, APOBEC3A inh 2 and AHR act 36.
`CN1CCN(C(=O)c2sc(=S)n(-c3ccccc3)c2N)CC1` gave PolyA inhibitor -6, Arr AP2 block 31, APOBEC3G inh 66*, UCH37 DUB inh 9, APOBEC3A inh -4, AHR act 0, APOBEC3G confirm 81* and UDG A3G counter 2.
For C=CCn1c(CSc2nc3ccccc3s2)n[nH]c1=S the results were PolyA inhibitor 3, Arr AP2 block 9, APOBEC3G inh 45*, UCH37 DUB inh 1, APOBEC3A inh -3, AHR act 16, APOBEC3G confirm 75* and UDG A3G counter -2.
`CN(C)/C=C(\C#N)C(=O)NN=Cc1ccc(F)cc1` gave UCH37 DUB inh 8.
COc1ccc(N2C(=O)N(Cc3ccc(C)cc3)c3ccccc3S2(=O)=O)cc1 was read as PolyA inhibitor -3, Arr AP2 block 25, APOBEC3G inh 47*, UCH37 DUB inh 3, APOBEC3A inh 5, AHR act 3 and APOBEC3G confirm -1.
`O=[N+]([O-])c1ccc(Nc2ccccc2)c2nonc12` gave PolyA inhibitor -10, Arr AP2 block 10, APOBEC3G inh -1, APOBEC3A inh 5 and AHR act 2.
`COc1ccccc1C(=O)NN=C(C)c1cccnc1` gave UCH37 DUB inh 2.
`O=C(NCCCc1ccccc1)[C@@H]1Cc2ccccc2CN1` gave PolyA inhibitor 13, Arr AP2 block 11, APOBEC3G inh 62*, UCH37 DUB inh 4, APOBEC3A inh -6, AHR act 2, APOBEC3G confirm 20* and UDG A3G counter 5.
`COc1ccc(C(C)=NNC(=O)CNC(=O)/C=C/c2ccccc2OC)cc1` gave UCH37 DUB inh -9.
`CCOc1ccc(C=NNC(=O)CC(=O)NCc2ccccc2)cc1` gave UCH37 DUB inh 1.
`O=C(CNc1cc(S(=O)(=O)N2CCOCC2)ccc1N1CCOCC1)Nc1cccc(C(F)(F)F)c1` gave Arr AP2 block 40, APOBEC3G inh 41*, UCH37 DUB inh -1, APOBEC3A inh 2, AHR act 8 and APOBEC3G confirm 3.
`COc1ccc(/C=N/n2c(-c3n[nH]c4c3CCC4)n[nH]c2=S)cc1` gave PolyA inhibitor 12, Arr AP2 block 8, APOBEC3G inh 40*, APOBEC3A inh -8, AHR act 18, APOBEC3G confirm 74* and UDG A3G counter -2.
Screening O=C(NN=Cc1ccccn1)c1ccccc1O returned UCH37 DUB inh 1.
`NC(=O)CSc1nc2cc(S(=O)(=O)N3CCOCC3)ccc2o1` gave Arr AP2 block -2, APOBEC3G inh 43*, UCH37 DUB inh 1, APOBEC3A inh 3, AHR act 0, APOBEC3G confirm 24* and UDG A3G counter -2.
For C=CCn1c(-c2cccc(Cl)c2)n[nH]c1=S the results were PolyA inhibitor -10, Arr AP2 block 9, APOBEC3G inh 49*, UCH37 DUB inh -7, APOBEC3A inh -4, AHR act -3, APOBEC3G confirm 86* and UDG A3G counter -4.
Cc1cc(C(=O)CSc2nnc(-c3cccs3)n2Cc2ccccc2)c(C)n1C was read as PolyA inhibitor 0, Arr AP2 block -7, APOBEC3G inh -9, UCH37 DUB inh 6, APOBEC3A inh -5 and AHR act -1.
For S=c1[nH]ncn1/N=C/c1ccc(Br)cc1 the results were PolyA inhibitor -17, Arr AP2 block 8, APOBEC3G inh 44*, APOBEC3A inh -5, AHR act 1, APOBEC3G confirm 100* and UDG A3G counter -1.

Screens as filed in PubChem.
